From ChEMBL document CHEMBL1121898, “Potential antiestrogens. Synthesis and evaluation of mammary tumor inhibiting activity of 1,2-dialkyl-1,2-bis(3'-hydroxyphenyl)ethanes” (1981) come the findings set out here.

The source made the active and inactive calls. No cut-off for these calls is given here.

Assay [1] has as its system MCF7. The experiment in a line: Inhibition of estrogen receptor positive MCF-7 cell proliferation as percent treated/control cell number after 10 days at 10e-6 M. The assay is classed as functional, Homo sapiens. A digest of the protocol:
(§1)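 MCF-7 cells were grown in McCoy's 5a medium with fetal bovine serum stripped by DCC (0.5 h, 45 °C). Compounds were dissolved in ethanol (final ≤0.5%) and diluted in complete medium. Cells were seeded at 5×10^4 cells/plate. On day 10, three replicate plates per group were counted by Coulter counter, three counts per plate. Percent T/C = test/control. In a retest, compounds were given at 10^-7 M with 17β-estradiol at 10^-7 or 10^-8 M.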

Assay [2] has as its system MCF7. The experiment in a line: Inhibition of estrogen receptor positive MCF-7 cell proliferation as percent treated/control cell number after 10 days at 10e-7 M. The assay is classed as functional, Homo sapiens. An outline of the steps:
as §1

Assay [3] has as its system MCF7. The experiment in a line: Inhibition of estrogen receptor positive MCF-7 cell proliferation as percent treated/control cell number after 10 days at 10e-8 M. The assay is classed as functional, Homo sapiens. A digest of the protocol: as §1
Assay [4] has as its system MCF7. The experiment in a line: Inhibition of estrogen receptor positive MCF-7 cell proliferation as cell number after 10 days at 10e-8 M. The class given is functional, Homo sapiens. An outline of the steps:
as §1

Assay [5] deals with MCF7. Description: Inhibition of estrogen receptor positive MCF-7 cell proliferation as cell number after 10 days at 10e-6 M. The assay is classed as functional, Homo sapiens. A digest of the protocol:
as §1

Assay [6] concerns MCF7. The experiment in a line: Inhibition of estrogen receptor positive MCF-7 cell proliferation as cell number after 10 days at 10e-7 M. The class given is functional, Homo sapiens. An outline of the steps:
as §1

Assay [7] is filed under the species Mus musculus. Description: Vaginal cornification test in mice at 0.1 ug; cornified nonnucleated cells present (estrus). The assay is classed as functional, organism-based.
The species entered for assay [8] is Mus musculus. The experiment in a line: Vaginal cornification test in mice at 0 ug; predominant cellular component leucocytes (diestrus). The assay is classed as functional, organism-based. An outline of the steps: (§2)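 Female NMRI mice (~15 g) were ovariectomized; castration was confirmed at 10 days by leucocyte smears. Mice were primed with estradiol 3-benzoate 0.2 μg, and only responders showing estrus were kept. Groups of three received sc test compound in 0.1 mL olive oil daily for 3 days. Saline vaginal smears were taken 6, 24, 30, 48 and 54 h after the last dose and scored by Allen-Doisy.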

The species named for assay [9] is Mus musculus. The experiment in a line: Vaginal cornification test in mice at 2.7 ug; predominant cellular component leucocytes (diestrus). The class given is functional, organism-based.
The species entered for assay [10] is Mus musculus. The experiment in a line: Predominant components of vaginal smear at a compound concentration of 240 ug was determined using vaginal cornification test; leucocytes (</= 50%), nucleated and cornified, nucleated cellscharacteristic of antiestrogens. The assay is classed as functional, organism-based.
The species named for assay [11] is Mus musculus. Description: Vaginal cornification test in mice at 27 ug; predominant cellular component leucocytes (diestrus). The assay is classed as functional, organism-based.
The species named for assay [12] is Mus musculus. The experiment in a line: Vaginal cornification test in mice at 5 ug; predominant cellular component leucocytes (diestrus). The class given is functional, organism-based. An outline of the steps: as §2
Assay [13] is filed under the species Mus musculus. Description: Predominant components of vaginal smear at a compound concentration of 80 ug was determined using vaginal cornification test; leucocytes (</= 50%), nucleated and cornified, nucleated cellscharacteristic of antiestrogens. The assay is classed as functional, organism-based.
Assay [14] deals with T1, Estrogen receptor (Mus musculus) (UniProt O08537+P19785). Description: Antiestrogenic activity in uterotrophic test in mice at 0 ug. The class given is functional. An outline of the steps:
(§3)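 Immature female NMRI mice, 20 days old (14.5 ± 1.2 g), randomly grouped 10 per group. Each received a daily sc injection for 3 days of 0.1 mL olive oil solution containing test compound, together with estrone to stimulate uterine growth. Uteri were removed 24 h after the last injection and weighed. Results are reported as % inhibition of the estrone-stimulated uterine weight gain, mean ± SD.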

The target in assay [15] is T1, Estrogen receptor (Mus musculus). Description: Antiestrogenic activity in uterotrophic test in mice at 2.7 ug. The class given is functional. An outline of the steps:
as §3

For assay [16] the target is unchanged. The experiment in a line: Antiestrogenic activity in uterotrophic test in mice at 240 ug. The class given is functional. An outline of the steps:
as §3

Assay [17] shares this target. Description: Antiestrogenic activity in uterotrophic test in mice at 27 ug. The class given is functional. A digest of the protocol:
as §3

The target is the same in assay [18]. The experiment in a line: Antiestrogenic activity in uterotrophic test in mice at 80 ug. The assay is classed as functional. A digest of the protocol:
as §3

Assay [19] has the same target. The experiment in a line: Antiestrogenic activity in uterotrophic test in mice at 5 ug. The assay is classed as functional. A digest of the protocol: as §3
Assay [20] shares this target. Description: Estrogenic activity in uterotrophic test in mice at 0 ug. The class given is functional. An outline of the steps: (§4)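 Uterine growth stimulation in immature female NMRI mice, 20 days old (14.5 ± 1.2 g), 10 per group. Test compound in 0.1 mL olive oil was given sc daily for 3 days. Uteri were excised 24 h after the final injection and weighed. Effect is reported as mean ± SD.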

Assay [21] shares this target. The experiment in a line: Estrogenic activity in uterotrophic test in mice at 180 ug. The assay is classed as functional. An outline of the steps:
as §4

The target is the same in assay [22]. The experiment in a line: Estrogenic activity in uterotrophic test in mice at 2 ug. The assay is classed as functional. A digest of the protocol:
as §4

The target is the same in assay [23]. Description: Estrogenic activity in uterotrophic test in mice at 20 ug. The assay is classed as functional. A digest of the protocol: as §4
Assay [24] has the same target. The experiment in a line: Estrogenic activity in uterotrophic test in mice at 533 ug. The class given is functional. An outline of the steps: (§5)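 Immature (20-day-old) female NMRI mice, 14.5 ± 1.2 g, randomized into groups of 10. Given the test compound sc daily for 3 days in 0.1 mL olive oil. Uteri removed 24 h after the last injection; uterine weight taken as the read-out, means ± SD. Dose in μg.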

For assay [25] the target is unchanged. Description: Estrogenic activity in uterotrophic test in mice at 60 ug. The class given is functional. A digest of the protocol:
as §5

For assay [26] the target is unchanged. The experiment in a line: Inhibitory activity in mouse uterine weight test at 2.7 ug. The class given is functional. An outline of the steps: (§6)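 Antiuterotrophic (Dorfman) assay in immature 20-day-old female NMRI mice, groups of 10. Uterine growth was stimulated with estrone (0.1 μg) and the test compound was given alongside it, sc daily for 3 days in 0.1 mL olive oil. Uteri were taken 24 h after the last dose. Uterine weight is reported as means ± SD and inhibition as % of the estrone-stimulated response.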

The target is the same in assay [27]. Description: Inhibitory activity in mouse uterine weight test at 240 ug. The class given is functional. A digest of the protocol: as §6
The target is the same in assay [28]. Description: Inhibitory activity in mouse uterine weight test at 27 ug. The assay is classed as functional. An outline of the steps:
as §6

Assay [29] has the same target. Description: Inhibitory activity in mouse uterine weight test at 5 ug. The class given is functional. An outline of the steps:
as §6

The target is the same in assay [30]. Description: Inhibitory activity in mouse uterine weight test at 80 ug. The assay is classed as functional. A digest of the protocol:
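Immature female NMRI mice, 20 days old (14.5 ± 1.2 g), in random groups of 10. They received sc injections daily for 3 days of 0.1 mL olive oil containing test compound, with estrone 0.1 μg given to stimulate uterine growth. Uteri were removed 24 h after the last injection and weighed (mean ± SD). Result is percent inhibition of the estrone-stimulated uterine weight gain.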

The subject of assay [31] is Estrogen receptor (Bos taurus). The experiment in a line: Displacement of [3H]estradiol from calf estrogen receptor. For orientation: Loss of bound radioactivity is the signal in a displacement assay; it reports binding, not function.
The target in assay [32] is T1, Estrogen receptor (Mus musculus). The experiment in a line: Antiestrogenic activity in uterotrophic test in mice at 100 ug. The class given is functional. A digest of the protocol:
as §3

For assay [33] the target is unchanged. Description: Antiestrogenic activity in uterotrophic test in mice at 1000 ug. The class given is functional. A digest of the protocol:
as §3

The target is the same in assay [34]. Description: Antiestrogenic activity in uterotrophic test in mice at 3.3 ug. The assay is classed as functional. An outline of the steps: as §3
The target is the same in assay [35]. Description: Inhibitory activity in mouse uterine weight test at 0.1 ug. The assay is classed as functional. A digest of the protocol: as §6
For assay [36] the target is unchanged. Description: Inhibitory activity in mouse uterine weight test at 100 ug. The assay is classed as functional. A digest of the protocol:
as §6

The target is the same in assay [37]. The experiment in a line: Inhibitory activity in mouse uterine weight test at 1000 ug. The assay is classed as functional. An outline of the steps: as §6

T1 sequence (O08537 whole entry, looked up): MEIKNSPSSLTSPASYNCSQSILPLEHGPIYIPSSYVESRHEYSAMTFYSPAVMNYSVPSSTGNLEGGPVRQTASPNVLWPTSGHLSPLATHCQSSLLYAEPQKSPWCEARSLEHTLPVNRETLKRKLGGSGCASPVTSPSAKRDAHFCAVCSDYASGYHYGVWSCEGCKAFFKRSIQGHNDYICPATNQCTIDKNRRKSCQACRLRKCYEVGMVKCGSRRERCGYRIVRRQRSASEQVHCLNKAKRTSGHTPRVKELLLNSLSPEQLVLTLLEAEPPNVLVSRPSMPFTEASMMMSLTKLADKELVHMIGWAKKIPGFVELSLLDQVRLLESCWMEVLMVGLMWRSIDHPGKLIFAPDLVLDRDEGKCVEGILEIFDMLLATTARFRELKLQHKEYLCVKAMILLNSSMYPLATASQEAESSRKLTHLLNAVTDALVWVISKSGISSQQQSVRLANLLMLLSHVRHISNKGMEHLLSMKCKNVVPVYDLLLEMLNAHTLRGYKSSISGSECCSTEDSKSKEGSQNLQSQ
T1 sequence (P19785 whole entry, looked up): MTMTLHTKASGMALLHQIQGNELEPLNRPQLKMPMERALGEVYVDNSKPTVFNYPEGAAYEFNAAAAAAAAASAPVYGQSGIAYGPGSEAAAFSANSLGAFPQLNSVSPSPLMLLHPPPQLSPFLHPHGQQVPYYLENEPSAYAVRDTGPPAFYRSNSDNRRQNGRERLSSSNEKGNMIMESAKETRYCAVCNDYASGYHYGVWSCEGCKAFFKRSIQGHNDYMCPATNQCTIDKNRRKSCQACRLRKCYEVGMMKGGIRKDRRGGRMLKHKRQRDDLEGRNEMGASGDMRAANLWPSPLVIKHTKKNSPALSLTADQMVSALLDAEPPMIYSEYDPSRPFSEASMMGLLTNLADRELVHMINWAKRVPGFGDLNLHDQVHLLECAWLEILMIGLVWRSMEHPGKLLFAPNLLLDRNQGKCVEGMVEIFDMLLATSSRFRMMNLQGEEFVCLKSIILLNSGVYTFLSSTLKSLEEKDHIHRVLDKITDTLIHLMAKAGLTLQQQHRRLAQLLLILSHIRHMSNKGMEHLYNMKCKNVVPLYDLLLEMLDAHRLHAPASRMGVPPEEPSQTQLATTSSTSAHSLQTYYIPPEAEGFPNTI

For orientation: T/C means the result in the treated group divided by that in the control group, in per cent. On to `CC/C(=C(\c1ccccc1)c1ccc(OCCN(C)C)cc1)c1ccccc1` [TAMOXIFEN], for which the T/C in the assay on MCF7 [1] turned out to be 75%; in the assay on MCF7 [2] it was 79%; with MCF7 [3], 87%. The Cell number with MCF7 [4] was 38000; in the assay with MCF7 [5], 32900; with MCF7 [6] it was 34600.
In the case of `C[C@]12CC[C@@H]3c4ccc(O)cc4CC[C@H]3[C@@H]1CCC2=O`, the result in the assay filed under Mus musculus [7] was Active.
The inhibition is the percentage by which the read-out fell short of the control. A low value points to a weak effect. For the compound `CC(C)CC(c1cccc(O)c1)C(CC(C)C)c1cccc(O)c1` (centres undefined), the result in the assay filed under Mus musculus [8], in the assay filed under Mus musculus [9], in the assay listed under Mus musculus [11] and in the assay listed under Mus musculus [12] was inactive. The Activity result in the assay filed under Mus musculus [10] and in the assay filed under Mus musculus [13] was “Weak activity” each time. Moreover, the Effect in [14] amounted to 11.4; in assay [15] it was 38.1; in assay [16], 31.7; in assay [17], 33.2; in assay [18] it was 31.5; in [19], 34.1. Also, the Effect in assay [20] turned out to be 10; in assay [21], 32.6; in [22], 11.8; in [23], 14.5; in assay [24] it was 31.3; in assay [25] it was 19. The inhibition is 4% in assay [26]; 27% in assay [27]; 22% in [28]; 18% in assay [29]; 28% in assay [30]. This compound showed a Ka in [31] of 110000 M⁻¹.
`CCCCCC(c1cccc(O)c1)C(CCCCC)c1cccc(O)c1` (centres undefined): the Effect in [14] worked out at 10.5; in [32], 34.2; in assay [33] it was 34.6; in assay [34] it was 39.5. In addition, the inhibition worked out at 5% in assay [35], 15% in [36] and 14% in [37]. Also, the Ka in [31] was 3.3e+06 M⁻¹.
